Type in all cases: cell-based
Assay [1] has as its target Somatostatin receptor type 3 (Homo sapiens) (UniProt P32745). The assay is described as follows: Binding assay at human somatostatin receptor 3 (hsst3) expressed in CCL-39 cells using LTT-CST-14-(Tyr10) as radioligand. The gist of the method: (§1)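 Chinese hamster lung fibroblast CCL39 cells stably expressing each hsst receptor; crude membrane homogenates in 10 mM HEPES pH 7.5, 0.5% BSA, 5 mM MgCl2, 5 mg/mL bacitracin. Competition against 25-50 pM [125I][Tyr10]CST14; 1 µM SRIF14 defines nonspecific binding. Vacuum filtration, bound radioactivity counted. Triplicate curves fitted by nonlinear regression; pKD reported.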

For assay [2], the target named is Somatostatin receptor type 2 (Homo sapiens) (UniProt P30874). The assay can be described thus: Binding assay at human somatostatin receptor 2 (hsst2) expressed in CCL-39 cells using LTT-CST-14-(Tyr10) as radioligand. The gist of the method:
(§2)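 Chinese hamster lung fibroblast CCL39 cells stably expressing each hsst receptor; crude membrane homogenates in 10 mM HEPES pH 7.5, 0.5% BSA, 5 mM MgCl2, 5 mg/mL bacitracin. Vacuum filtration, bound radioactivity counted. Triplicate curves fitted by nonlinear regression; pKD reported.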

The target in assay [3] is Somatostatin receptor type 4 (Homo sapiens) (UniProt P31391). The assay can be described thus: Binding assay at human somatostatin receptor 4 (hsst4) expressed in CCL-39 cells using LTT-CST-14-(Tyr10) as radioligand. In a few lines:
as §2

Assay [4] deals with Somatostatin receptor type 5 (Homo sapiens) (UniProt P35346). The assay is described as follows: Binding assay at human somatostatin receptor 5 (hsst5) expressed in CCL-39 cells using LTT-CST-14-(Tyr10) as radioligand. The gist of the method:
as §2

Assay [5] deals with Somatostatin receptor type 1 (Homo sapiens) (UniProt P30872). The assay can be described thus: Binding assay at human somatostatin receptor 1 (hsst1) expressed in CCL-39 cells using LTT-CST-14-(Tyr10) as radioligand. In a few lines:
as §1

This is an account of results in ChEMBL document CHEMBL1134538, “Peptide folding induces high and selective affinity of a linear and small beta-peptide to the human somatostatin receptor 4” (J Med Chem, 2001).

Positions of bridges follow the written chain, without caps; N, C: chain ends. Non-standard residues stand in square brackets, D forms with d. Residues, ends and D or L forms follow the SMILES beside them. *: point of attachment. Threoninol(2S,3R) = C[C@@H](O)[C@H](CO)N*

Chain of Somatostatin receptor type 5 (Homo sapiens) (P35346 whole entry): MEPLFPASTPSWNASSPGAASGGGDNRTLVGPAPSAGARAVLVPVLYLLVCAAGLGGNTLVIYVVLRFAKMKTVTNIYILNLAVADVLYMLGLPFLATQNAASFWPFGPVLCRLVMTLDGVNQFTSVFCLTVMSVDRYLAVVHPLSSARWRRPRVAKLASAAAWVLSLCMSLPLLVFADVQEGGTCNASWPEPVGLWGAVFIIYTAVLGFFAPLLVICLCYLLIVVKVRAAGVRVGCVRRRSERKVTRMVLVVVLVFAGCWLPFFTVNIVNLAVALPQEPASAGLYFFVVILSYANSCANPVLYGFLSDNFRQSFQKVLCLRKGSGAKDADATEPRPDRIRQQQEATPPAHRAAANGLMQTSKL
Chain of Somatostatin receptor type 2 (Homo sapiens) (P30874 whole entry): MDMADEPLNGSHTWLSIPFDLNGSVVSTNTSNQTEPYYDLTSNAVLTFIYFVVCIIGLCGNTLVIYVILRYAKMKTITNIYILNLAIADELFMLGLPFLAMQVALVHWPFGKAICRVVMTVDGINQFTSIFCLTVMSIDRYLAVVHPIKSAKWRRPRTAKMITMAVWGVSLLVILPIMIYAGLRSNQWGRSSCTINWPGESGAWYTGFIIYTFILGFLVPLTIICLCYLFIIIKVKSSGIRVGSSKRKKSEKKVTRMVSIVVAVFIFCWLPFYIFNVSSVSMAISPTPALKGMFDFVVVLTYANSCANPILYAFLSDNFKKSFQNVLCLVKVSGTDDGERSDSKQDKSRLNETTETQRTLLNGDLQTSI
Chain of Somatostatin receptor type 3 (Homo sapiens) (P32745 whole entry): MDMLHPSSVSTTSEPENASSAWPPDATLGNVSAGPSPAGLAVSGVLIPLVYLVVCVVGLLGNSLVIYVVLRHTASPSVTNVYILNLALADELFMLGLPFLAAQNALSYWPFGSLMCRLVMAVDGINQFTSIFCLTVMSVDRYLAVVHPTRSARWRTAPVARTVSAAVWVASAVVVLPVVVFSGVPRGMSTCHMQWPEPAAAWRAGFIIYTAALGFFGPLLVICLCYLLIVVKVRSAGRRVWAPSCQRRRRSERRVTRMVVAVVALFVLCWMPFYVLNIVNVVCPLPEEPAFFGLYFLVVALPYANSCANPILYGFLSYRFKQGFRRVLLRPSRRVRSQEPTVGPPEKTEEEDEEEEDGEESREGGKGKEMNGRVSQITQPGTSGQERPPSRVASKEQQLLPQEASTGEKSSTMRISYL
Chain of Somatostatin receptor type 4 (Homo sapiens) (P31391 whole entry): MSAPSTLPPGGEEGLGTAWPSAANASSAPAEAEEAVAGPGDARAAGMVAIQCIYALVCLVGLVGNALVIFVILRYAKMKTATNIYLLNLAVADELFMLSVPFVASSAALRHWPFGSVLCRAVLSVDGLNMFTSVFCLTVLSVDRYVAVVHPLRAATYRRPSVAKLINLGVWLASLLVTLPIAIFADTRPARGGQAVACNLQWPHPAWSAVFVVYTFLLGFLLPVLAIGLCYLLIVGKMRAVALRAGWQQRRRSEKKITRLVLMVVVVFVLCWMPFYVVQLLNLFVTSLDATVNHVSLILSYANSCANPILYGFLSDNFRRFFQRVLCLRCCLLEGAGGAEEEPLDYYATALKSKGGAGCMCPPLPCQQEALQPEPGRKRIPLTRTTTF
Chain of Somatostatin receptor type 1 (Homo sapiens) (P30872 whole entry): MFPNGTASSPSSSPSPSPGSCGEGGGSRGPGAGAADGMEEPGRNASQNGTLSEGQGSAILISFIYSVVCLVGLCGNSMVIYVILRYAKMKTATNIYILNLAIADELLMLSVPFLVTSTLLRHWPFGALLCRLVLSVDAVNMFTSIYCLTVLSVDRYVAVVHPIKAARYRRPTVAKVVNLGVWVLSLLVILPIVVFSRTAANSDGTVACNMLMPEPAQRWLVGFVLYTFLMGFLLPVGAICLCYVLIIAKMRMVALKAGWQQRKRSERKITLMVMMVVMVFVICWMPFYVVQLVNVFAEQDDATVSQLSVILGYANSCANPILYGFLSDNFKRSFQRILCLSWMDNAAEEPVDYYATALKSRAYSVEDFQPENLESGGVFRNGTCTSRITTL

In assay [1], `C[C@@H](O)[C@H](CO)NC(=O)[C@@H]1CSSC[C@H](NC(=O)[C@H](N)Cc2ccccc2)C(=O)N[C@@H](Cc2ccccc2)C(=O)N[C@H](Cc2c[nH]c3ccccc23)C(=O)N[C@@H](CCCCN)C(=O)N[C@@H]([C@@H](C)O)C(=O)N1` (H-[dF]CF[dW]KTC-{Threoninol(2S,3R)}; disulfide 2-7) yielded a pKD of 8.6.
`CC(=O)N[C@H](CC(=O)N[C@@H](CCCCN)CC(=O)N[C@H](CC(=O)N[C@H](CC(N)=O)Cc1ccccc1)Cc1c[nH]c2ccccc12)[C@@H](C)O`: the pKD was less than 4 in assay [2]; less than 4 in assay [3]; less than 4 in assay [4]; less than 4 in assay [5]; less than 5 in assay [1].
For `CC(=O)N[C@H](C(=O)N[C@@H](CCCCN)C(=O)N[C@@H](Cc1c[nH]c2ccccc12)C(=O)N[C@@H](Cc1ccccc1)C(N)=O)[C@@H](C)O` (Ac-TKWF-NH2), the pKD in assay [2] is less than 4; in assay [3], less than 5; in assay [4] it was less than 4; in assay [5], less than 4; in assay [1], less than 5.
For `CC(=O)N[C@H](CC(=O)NC[C@H](CCCCN)C(=O)N[C@H](CC(=O)N[C@H](CC(N)=O)Cc1ccccc1)Cc1c[nH]c2ccccc12)[C@@H](C)O`, the pKD in assay [2] was less than 5; in assay [3], 7.08; in assay [4], less than 5; in assay [5], 4.88; in assay [1], less than 5.

In general, pKD refers to the KD on a negative log10 scale, so that one unit is a factor of ten.
